# Source: PubChem BioAssay (The Scripps Research Institute Molecular Screening Center)
# M5 PAM: human M5 muscarinic receptor positive allosteric modulators, primary screen, CHO-K1 cells, Fluo-8 calcium fluorescence; CHO-K1 hM5, ACh EC20 PAM; 0% = ACh EC20, 100% = ACh EC100; activation, % at 3 µM; actives 0.3% (n = 360,000); AID 624038, 2012;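 active = activation above the run cutoff, the mean activation of all test compounds plus 3 SD, cut at about 18% in these data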
# Target sequence (P08912 whole entry, looked up): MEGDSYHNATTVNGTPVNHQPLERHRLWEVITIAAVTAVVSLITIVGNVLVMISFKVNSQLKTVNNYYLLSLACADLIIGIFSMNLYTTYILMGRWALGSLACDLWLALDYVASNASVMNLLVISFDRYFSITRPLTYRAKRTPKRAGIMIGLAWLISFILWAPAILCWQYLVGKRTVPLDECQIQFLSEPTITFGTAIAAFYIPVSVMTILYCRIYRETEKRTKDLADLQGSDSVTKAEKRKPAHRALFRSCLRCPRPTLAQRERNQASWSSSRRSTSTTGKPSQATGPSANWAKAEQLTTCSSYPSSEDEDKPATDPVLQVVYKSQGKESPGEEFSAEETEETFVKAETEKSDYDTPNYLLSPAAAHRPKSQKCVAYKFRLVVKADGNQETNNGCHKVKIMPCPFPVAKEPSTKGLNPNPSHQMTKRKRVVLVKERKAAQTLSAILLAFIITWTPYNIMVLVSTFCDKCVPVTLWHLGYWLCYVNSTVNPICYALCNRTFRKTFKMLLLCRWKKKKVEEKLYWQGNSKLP
#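 Assay system: CHO-K1 hM5 cells / Incubation: Fluo-8 loading 80 min at 37 °C plus 30 min room temperature / Technique: Fluo-8 calcium dye fluorescence, kinetic read / Repeats: single replicate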
# CHO-K1 Ca ag: counter-screen for M1 agonists: effect in parental CHO-K1 cells | Fluo-8 calcium fluorescence; scaled to maximal ATP response, vehicle zero | activation, % at 3 µM | actives 0.48% (n = 360,000) | AID 602248, 2012; in the data active = activation above about 15%;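 also: untransfected CHO-K1 host cells lacking M1 receptor as counterscreen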
# M1 PAM parental: nonselective calcium activators in parental CHO-K1 cells, primary screen, counter-screen for M1 PAM project, cell-based, Fluo-8 calcium fluorescence, full deck, 1536-well; ATP EC20; 0% at ATP EC20, 100% at ATP max; activation, % at 3 µM; actives 0.02% (n = 360,000); AID 602247, 2012;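 active = activation above the run cutoff, the mean activation of all test compounds plus 3 SD, cut at about 40% in these data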;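 also: peak over basal fluorescence ratio in a 140 s read after ATP addition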
# CHO-K1 Ca antag: nonselective inhibitor or artifact in parental CHO-K1 cells | ATP-induced calcium, Fluo-8 fluorescence | inhibition, % at 3 µM | actives 0.6% (n = 360,000);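 active = inhibition above a per-plate cutoff, the plate's mean sample inhibition plus 3 SD, cut at about 24% in these data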;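 also: 0% = DMSO plus EC80 ATP and 100% = DMSO alone without ATP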
# CHRM5 antagonist: human M5 muscarinic receptor antagonists, primary screen, CHO cells, Fluo-8 calcium fluorescence | actives 0.59% (n = 360,000) | Muscarinic acetylcholine receptor M5 (Homo sapiens), P08912 | inhibition, % at 3 µM | CHO-hM5 cells, ACh EC80 | AID 624040, 2012;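 active = inhibition above a per-plate cutoff, the mean of that plate's test compounds plus 3 SD, cut at about 27% in these data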;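 also: 0% = acetylcholine EC80 with DMSO and 100% = DMSO without agonist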
# M5 ag: human M5 muscarinic receptor agonists, primary screen, CHO-K1 cells, Fluo-8 calcium fluorescence; Muscarinic acetylcholine receptor M5 (Homo sapiens), P08912; activation, % at 3 µM; actives 0.19% (n = 360,000); CHO-K1 hM5 cells; 0% DMSO wells, 100% maximal acetylcholine response;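 active = activation above the run's mean over test compounds plus 3 SD, cut at about 23% in these data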;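 also: signal is peak over basal fluorescence ratio across the kinetic read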
# * marks the source's active call; other numbers are inactive results. Sampled rows, rich in hits. Any-hit rate of the full collection: about 1.7%.
SMILES,M5 PAM,CHO-K1 Ca ag,M1 PAM parental,CHO-K1 Ca antag,CHRM5 antagonist,M5 ag
O=C(/C=C/c1cccc(Cl)c1)N1CCC(Cc2ccccc2)CC1,0,1,-12,25*,-8,-2
CN1CCCC(OC(=O)c2ccc(Cl)cc2)C1 (stereo unspecified),2,1,20,-7,9,-13
COc1ccccc1NC(=O)CSc1nnc(CC(=O)Nc2ccccc2C)n1C,-3,0,-12,3,16,0
CN(Cc1nc(CC2CC2)no1)CC12CC3CC(CC(C3)C1)C2,4,0,-2,-2,-14,1
O=C(Nc1ccc(NS(=O)(=O)c2ccccc2)cc1)c1ccc(Cl)cc1,-7,2,4,2,11,-6
CN(C)S(=O)(=O)c1cccc(COC(=O)c2cnccn2)c1,-4,1,17,-14,12,-3
COC(=O)c1ccc(OS(=O)(=O)c2ccc(NC(C)=O)cc2)cc1,-11,5,-14,24*,10,6
COc1ccc(C(CNc2ccc(S(=O)(=O)N3CCN(C)CC3)cc2[N+](=O)[O-])N(C)C)cc1 (stereo unspecified),5,1,5,-4,-5,-3
CSCC[C@H](NC(=O)c1ccc2ccccc2c1)C(=O)N1CCC2(CC1)NCCc1[nH]cnc12,-6,0,8,-12,27*,-6
CCCCCC(=O)Nc1cccc(C2=NOC3(C2)C[C@H](C(N)=O)N(C(=O)c2ccccc2C(=O)c2ccccc2)C3)c1 (stereo partly specified),4,0,-5,-12,4,2
FC(F)Oc1ccc(NC(=S)NC2CCSc3ccccc32)cc1 (stereo unspecified),-18,15,-4,20,43*,0
COc1ccc(C2(C)NC(=O)N(CC(=O)c3cc(C)n(C4CC4)c3C)C2=O)cc1 (stereo unspecified),-7,30*,4,4,0,42*
CCN(CC)C(=O)N1CCC(NC(=O)Cc2ccccc2)CC1,-5,0,-6,26*,5,2
Cc1nc2c(-c3ccccc3)c[nH]n2c(=O)c1Cc1ccccc1,0,0,1,1,-3,-2
CN(CC#CC(O)(c1ccccc1)c1ccccc1)C(C)(C)C,-35,0,9,-5,77*,-20
CCC1CCCCN1S(=O)(=O)c1ccc(NC(=O)c2ccncc2)cc1 (stereo unspecified),-25,16*,-14,12,19,8
CC(C)OC(=O)c1sc2nc(-c3ccccc3)ccc2c1N,-6,1,7,-20,-1,-3
Cc1nc(N)c(Cc2ccc(Cl)cc2Cl)c(N)n1,-17,14,2,11,28*,2
COc1cccc(N(C(=O)c2snc(C(N)=O)c2N)C(C(=O)NCc2ccccc2)c2ccc(O)cc2)c1 (stereo unspecified),-12,5,4,-2,31*,-1
COc1cc(C2C(C#N)=C(N)Oc3c2oc(CO)cc3=O)ccc1OC(C)C (stereo unspecified),-4,1,14,-9,4,-1
O=C(Nc1ccccc1)Nc1ccc2c(c1)CCC2,-10,8,-13,3,22,0
O=S(=O)(c1ccc(NCc2ccccc2)cc1)N1CCOCC1,-2,1,-26,25*,-6,-2
Cc1cccc(NC(=O)COc2ccc(Br)cc2)n1,33*,0,-9,1,26,-3
CNC(=O)c1ccc(NC(=O)C2CCN(S(=O)(=O)c3cccc(C(F)(F)F)c3)CC2)cc1,19*,0,-19,13,-10,0
CN1CCCC(OC(=O)CCCCC(=O)OC2CCCN(C)C2)C1 (stereo unspecified),0,-1,-6,26*,3,1
SMILES,M5 PAM,CHO-K1 Ca ag,M1 PAM parental,CHO-K1 Ca antag,CHRM5 antagonist,M5 ag
COc1ccc(CCNc2nc(C)nc3c2oc2ccccc23)cc1OC,-21,13,-1,16,33*,7
CC(C)(C)CC(=O)Nc1ccc(S(=O)(=O)N2CCCC2)cc1,-2,1,10,-10,-1,0
O=C(CCNC(=O)c1ccc(Br)o1)NCc1ccc(Cl)cc1,0,0,-9,3,0,-1
CCn1c(SCC(=O)NNC(=S)Nc2ccc(C)cc2)nnc1-c1ccc(Cl)cc1,-3,16*,27,-5,7,-3
O=c1[nH]cnc2c1C1(CCCC1)Cc1ccccc1-2,2,2,5,44*,1,-3
COc1cc(/C=C/C(=O)O)cc(S(=O)(=O)Nc2cc(C(F)(F)F)ccc2N2CCOCC2)c1OC,6,0,-1,-12,2,1
COC(=O)COc1ccc(S(=O)(=O)NCc2ccncc2)cc1,-17,11,11,10,28*,7
COc1ccc(S(=O)(=O)NCC2CCCN(Cc3cccnc3)C2)cc1 (stereo unspecified),11,0,3,-5,1,-4
COc1ccc(NC(=O)Nc2cccc([N+](=O)[O-])c2)cc1Cl,-19,14,-3,30*,31*,5
Cc1cc(C(=O)CSc2nc3ccccc3[nH]2)c(C)n1Cc1ccco1,-17,15,-1,27*,27*,7
CN1CCN(c2ncccc2S(=O)(=O)N2CCCCC2)CC1,-15,0,-10,19,99*,-11
COc1ccc(/C=C2\SC(N)=NC2=O)cc1,-4,0,20,-15,2,4
Cc1ccc(C(=O)NC2CCN(CC(=O)Nc3ccccc3Cl)CC2)cc1,1,16*,5,0,3,-2
O=C(Nc1ccc(-c2nc3cccnc3s2)cc1)c1ccc(Cl)nc1,-2,21*,7,4,-2,2
COc1ccc(NC(=O)c2cccc(S(=O)(=O)Nc3ccc(Br)cc3)c2)cn1,-18,16*,-1,18,24,6
Cn1c(=O)[nH]c(=O)c2c1nc(N1CCc3ccccc3C1)n2CCSc1nc2ccccc2s1,-5,0,24,-14,4,1
Cc1sc2nc(CN3CCOCC3)nc(N3CCC(C(N)=O)CC3)c2c1C,-14,0,-16,25*,4,1
Cc1[nH]c2ccccc2c1/C=N/NC(=O)c1cc(-c2ccccc2)n[nH]1,-4,3,-7,8,0,4
